Compounds with a hit are over-represented: about 6.4% of the library has one in this group of screens.
H69AR inhibit: growth inhibitors of human H69AR lung tumor cells | H69AR lung tumor viability, ATP luminescence, 72 h; hits give low values | viability, % at 10 µM | actives 6% (n = 85,000);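 active means viability at or below 40%; inactive means viability above 40%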;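 further: multidrug resistant small cell line overexpressing MRP-1 efflux transporter; 100% = mean luminescence of untreated control wells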
Fibroblast inh: blocks proliferation of human lung fibroblasts; actives 1.1% (n = 85,000); AID 719; viability, % at 10 µM; LL 47 human lung fibroblast viability, ATP luminescence; hits give low values;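 active means viability at or below 50% in the single dose screen; inactive means viability above 50%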;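 further: compound exposure lasted 72 h before the ATP readout; 100% = median luminescence of untreated cell-only wells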
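Test system: LL 47 human lung fibroblasts; Quantity: 1,150 cells/well; Buffer or medium: IMEM plus 15% FBS; Dosing: tenfold compound dosing solution, DMSO at 0.1%; Timing: overnight cell rest, 72 h compound treatment at 37 °C; Detection: ATP-based CellTiter-Glo luminescent readout; Read-out basis: viability percentage against median untreated-cell control; Controls: cell-only wells, no compound.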
tolC growth inh: blocks growth of E. coli BW25113 tolC mutant. OD615. growth inhibition, % at 10 µM (by protocol). actives 2.2% (n = 65,000);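 active means growth inhibition at or above a cutoff equal to the mean over every tested compound plus 3 SD, cut at about 60% in these data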;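 further: growth measured after 20 h incubation at 37 °C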
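Test system: tolC-deleted E. coli BW25113 | Medium: LB with kanamycin 50 µg/mL | Compound dosing: Single concentration, 10 µM final per compound | Schedule: 37 °C, 20 h exposure | Measured by: OD at 615 nm | Evaluation: Percent growth inhibition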
Ecoli WT expand: blocks growth of wild type E. coli BW25113; OD600 absorbance; growth inhibition, % at 100 µM; actives 0.15% (n = 98,000); AID 710;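 active means growth inhibition above about 50% at one test dose, limit read from the data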;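 further: growth measured after 20 h incubation at 37 °C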
HUVEC prolif 384: blocks proliferation of human endothelial cells; actives 1.1% (n = 86,000); HUVEC proliferation, CellTiter-Glo luminescence, 72 h; hits give low values; viability, % at 10 µM (by protocol);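 active means viability at or below 30%; inactive means viability above 30%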;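 further: 100% = median luminescence of DMSO-only cell control wells on each plate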
Jurkat viability: cytotoxic compounds reducing Jurkat cell viability; Jurkat E6.1 viability, ATP luminescence, 48 h; inhibition, % at 4 µM; actives 1.2% (n = 56,000);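 active means inhibition above the mean inhibition of all tested compounds plus 3 SD, cut at about 28% in these data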
The depositor's hits bear a star; nt = not tested or not shown.

SMILES | H69AR inhibit | Fibroblast inh | tolC growth inh | Ecoli WT expand | HUVEC prolif 384 | Jurkat viability
Nc1ccc(CN2CCN(c3ccc4ccccc4n3)CC2)cc1 | nt | nt | 7.0 | nt | nt | -3.1
CCN(CC)S(=O)(=O)c1ccc(C(=O)Nc2ncn(Cc3ccccc3)n2)cc1 | nt | nt | 10.5 | -1.0 | nt | 2.0
Cc1ccc(Cc2nnc3n(-c4ccccc4)nc(C(=O)c4ccccc4)n3c2=O)cc1 | 21.1* | 95.2 | nt | nt | 54.8 | nt
Cc1ccc(C(=O)CC2(O)C(=O)N(Cc3ccccc3Cl)c3ccccc32)o1 (stereo not drawn) | 18.5* | 89.1 | 39.2 | 7.0 | 81.9 | 7.5
Cn1cc(SCC(=O)Nc2nc3ccccc3s2)c2ccccc21 | 71.3 | 97.1 | 62.0* | -23.0 | 10.5* | nt
CC1(C(=O)NC2CCCCCCC2)CC1(Cl)Cl (stereo not drawn) | nt | nt | nt | 1.0 | nt | nt
N#Cc1ccccc1NC(=O)c1ccccc1OCC(=O)Nc1ccc2c(c1)oc1ccccc12 | 3.9* | 90.3 | 15.1 | nt | 60.4 | 5.4
COc1ccc(/C(O)=C/c2nc3ccccc3n(-c3ccccc3)c2=O)cc1 | 23.5* | 96.3 | nt | -16.0 | 64.8 | nt
Cc1ccc(C)c(NC(=O)CCc2ccc(S(=O)(=O)NC3CCCCC3)cc2)c1 | nt | nt | nt | 0.0 | nt | nt
Clc1ccc(-n2ncc3c(NCc4ccc5c(c4)OCO5)ncnc32)cc1 | 7.9* | 87.1 | -19.4 | -5.0 | 73.0 | -0.5
CC(C)Oc1cccc(-c2cc(C(=O)N3CCN(c4ncccn4)CC3)c3ccccc3n2)c1 | 15.1* | 93.6 | nt | -8.0 | 64.2 | nt
CCOC(=O)c1sc(NC(=O)CN2CCCC2)c(C(=O)OCC)c1C | 70.3 | 96.3 | 20.1 | -2.0 | 67.0 | 5.6
CCCCn1c(N2CCC(Cc3ccccc3)CC2)nc2c1c(=O)[nH]c(=O)n2C | 52.4 | 98.0 | 100.0* | -14.0 | 58.9 | 17.9
CCN(CC)S(=O)(=O)c1ccc2nnn(OCC(=O)Nc3cccc(C#N)c3)c2c1 | 5.3* | 99.3 | 23.2 | -2.0 | 95.1 | 6.9
CC(=O)Cc1nsc(NC(=O)c2ccc(COc3ccccc3)o2)n1 | 85.3 | 106.4 | -7.2 | -3.0 | 103.7 | 0.5
CC1=NOC(=O)/C1=C/c1ccc(-c2ccc(Cl)cc2)o1 | 2.5* | 8.7* | nt | 25.0 | 55.9 | nt
CC1Cc2ccccc2N1C(=O)c1cc2c(=O)n3ccccc3nc2n1C (stereo not drawn) | 12.8* | 92.2 | 17.2 | -3.0 | 52.2 | 27.5
COc1ccc(C(=O)n2c(-c3ccco3)nc3ccccc32)cc1 | 23.9* | 65.5 | 63.7* | -6.0 | 53.0 | 77.7*
Cc1ccccc1NC(=O)NC1(C(=O)NCCCN2CCOCC2)CCCCC1 | 89.6 | 104.7 | nt | nt | 89.1 | nt
CN(Cc1ccccc1)C(=O)[C@H]1CCC(=O)N1Cc1ccco1 | 88.9 | 103.8 | nt | 8.0 | 98.7 | nt
Cc1noc(C)c1S(=O)(=O)N1CCCC(C(=O)N2CCc3ccccc3C2)C1 (stereo not drawn) | 65.8 | 93.4 | 0.8 | -1.0 | 105.9 | -1.1
COc1cc(NC(=O)COC(=O)c2nc3nc(C)cc(C)n3n2)cc(OC)c1 | 85.3 | 106.2 | nt | 2.0 | 97.2 | nt
CCOc1ccc2nc(NC(=O)CN3CCC(n4nnc5cc(F)ccc54)CC3)sc2c1 | 41.4 | 88.6 | 79.1* | -13.0 | 9.2* | 16.5
CCC(=O)Nc1c(C(=O)Nc2cccc(OC)c2)oc2ccccc12 | 83.5 | 95.0 | -6.7 | -5.0 | 89.0 | -5.0
CC(=O)n1cc(-c2ccncc2)c2ccccc21 | 68.3 | 86.0 | 6.4 | 12.0 | 25.1* | -8.3
SMILES | H69AR inhibit | Fibroblast inh | tolC growth inh | Ecoli WT expand | HUVEC prolif 384 | Jurkat viability
CC1=C(C(=O)Nc2ccccc2)C(c2ccc(C)cc2)N=C(Nc2nc3ccccc3o2)N1 (stereo not drawn) | nt | nt | nt | 0.0 | nt | nt
CCCCn1c(CN(C)Cc2ccccc2)nc2c1c(=O)n(C)c(=O)n2C | 92.1 | 81.0 | nt | -3.0 | 93.0 | 35.9*
COc1cc2c3c(c1)-c1c(sn(-c4cc(OC)ccc4OC)c1=S)C(C)(C)N3C(=O)C2=O | 3.9* | 101.4 | nt | -10.0 | 51.3 | nt
CC1c2nc3ccccc3n2C(CC(=O)NCc2ccccn2)C(=O)N1Cc1ccccc1 (stereo not drawn) | nt | nt | -10.9 | 3.0 | nt | -3.8
CCCOC(=O)c1ccc(Oc2c(-c3ccc(OCC)cc3O)n[nH]c2C)cc1 | 2.2* | 54.1 | 26.0 | 13.0 | 4.5* | 3.8
O=c1c2ccccc2sn1-c1ccc(S(=O)(=O)N2CCCC2)cc1 | nt | nt | -4.6 | -3.0 | nt | -3.7
COc1ccc(S(=O)(=O)n2cnc3cc(C)c(C)cc32)cc1 | 91.1 | 99.1 | 46.5 | 12.0 | 97.7 | 21.5
COc1ccccc1-n1cnc2cc(NCc3cccs3)ccc21 | 26.7* | 46.1* | nt | -1.0 | 41.3 | nt

Screening results from PubChem BioAssay.
